{"data": "Measurements gathered from unrelated publications", "target": "Muscle, skeletal receptor tyrosine-protein kinase (MUSK, Homo sapiens, UniProt O15146)", "Sequence (O15146 24-869, as in one of the studies)": "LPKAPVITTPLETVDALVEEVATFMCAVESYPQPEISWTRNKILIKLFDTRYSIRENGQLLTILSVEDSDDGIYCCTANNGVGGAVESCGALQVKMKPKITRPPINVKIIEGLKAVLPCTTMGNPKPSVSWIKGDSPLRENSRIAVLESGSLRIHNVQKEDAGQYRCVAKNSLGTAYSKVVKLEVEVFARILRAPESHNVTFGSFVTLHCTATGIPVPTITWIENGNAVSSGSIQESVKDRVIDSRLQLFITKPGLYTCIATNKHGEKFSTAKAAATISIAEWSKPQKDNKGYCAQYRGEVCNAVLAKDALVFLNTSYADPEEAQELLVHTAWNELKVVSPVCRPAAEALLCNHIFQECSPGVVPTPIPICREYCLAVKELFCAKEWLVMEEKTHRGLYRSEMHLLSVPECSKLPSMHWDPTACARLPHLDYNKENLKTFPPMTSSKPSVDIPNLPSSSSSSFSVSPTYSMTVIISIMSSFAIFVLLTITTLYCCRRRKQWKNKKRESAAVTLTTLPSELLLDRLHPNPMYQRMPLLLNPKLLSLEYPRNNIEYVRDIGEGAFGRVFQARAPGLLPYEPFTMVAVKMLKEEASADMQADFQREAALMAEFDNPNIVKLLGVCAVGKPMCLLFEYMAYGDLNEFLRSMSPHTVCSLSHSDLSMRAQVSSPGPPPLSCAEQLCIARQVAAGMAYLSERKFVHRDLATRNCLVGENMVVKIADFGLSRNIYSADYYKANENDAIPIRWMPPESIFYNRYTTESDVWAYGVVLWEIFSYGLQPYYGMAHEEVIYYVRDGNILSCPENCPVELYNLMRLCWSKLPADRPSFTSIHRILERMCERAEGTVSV", "note": "Compare with care: the assays were run in different laboratories."}
{"SMILES": "O=C(c1ccc(Nc2ncc(Cl)c(-c3cc4ccccc4s3)n2)cc1)N1CCC(N2CCCC2)CC1", "observed": "binding", "technique": "competition with immobilised ligand", "concentration": "1 µM", "remaining binding": "24%"}
{"SMILES": "CCCCN(CCCC)C(=O)CN1C[C@@H](c2cc(OC)c3c(c2)OCO3)[C@H](C(=O)O)[C@H]1CC(C)(C)CCC", "observed": "cell-free assay", "technique": "competition with immobilised ligand", "concentration": "1 µM", "remaining binding": "78.7%"}
{"SMILES": "CCN1CCN(Cc2ccc(C(=O)Nc3ccc(C)c(Oc4ccc5c(c4)CC(=O)N5)c3)cc2C(F)(F)F)CC1", "observed": "binding", "technique": "competition with immobilised ligand", "concentration": "1 µM", "remaining binding": "100%"}
{"SMILES": "Cc1cnn2ncc(-c3ccnc(N(C)C)n3)c2c1", "observed": "binding", "concentration": "1 µM", "remaining binding": "79%"}
{"SMILES": "COc1ccc2c(c1)O[C@@H](c1ccc(OC)c(OC)c1)C[C@H]2NC(=O)C1(c2ccc3c(c2)OC(F)(F)O3)CC1", "observed": "cell-free assay", "technique": "competition with immobilised ligand", "concentration": "1 µM", "remaining binding": "94%"}
{"SMILES": "Cc1cnc(Nc2ccc(C(=O)N3CCC(N4CCCC4)CC3)cc2)nc1-c1cc2ccccc2s1", "observed": "binding", "technique": "competition with immobilised ligand", "concentration": "1 µM", "remaining binding": "30%"}
{"SMILES": "c1cncc(-c2cccc(Nc3nccc(NC4CCCCC4)n3)c2)c1", "observed": "binding", "technique": "competition with immobilised ligand", "concentration": "10 µM", "remaining binding": "86%"}
{"SMILES": "COc1cnc(Nc2cccc(S(N)(=O)=O)c2)nc1N1CCN(c2ccccc2)C(=O)C1", "observed": "binding", "technique": "competition with immobilised ligand", "concentration": "1 µM", "remaining binding": "99%"}
{"SMILES": "O=C(NCCCN1CCOCC1)c1ccc(Nc2ncc(Cl)c(-c3ccc(Cl)s3)n2)cc1", "observed": "binding", "technique": "competition with immobilised ligand", "concentration": "1 µM", "remaining binding": "54%"}
{"SMILES": "O=C(NCc1ncc(C(F)(F)F)cc1Cl)c1ccc2c(c1)C1(CCS(=O)(=O)CC1)[C@@H](C1CC1)N2S(=O)(=O)c1ccc(F)cc1", "observed": "cell-free assay", "technique": "competition with immobilised ligand", "concentration": "1 µM", "remaining binding": "79%"}
{"SMILES": "N[C@@H]1CCN(c2nccc(-c3cnn4ncccc34)n2)C1", "observed": "binding", "concentration": "1 µM", "remaining binding": "100%"}
{"SMILES": "O=C(NS(=O)(=O)c1ccc(NCC2CCOCC2)c([N+](=O)[O-])c1)c1ccc(N2CCN(Cc3ccc(C(F)(F)F)cc3-c3ccc(Cl)cc3)CC2)cc1Oc1cnc2[nH]ccc2c1", "observed": "cell-free assay", "technique": "competition with immobilised ligand", "concentration": "1 µM", "remaining binding": "98%"}
{"SMILES": "CN(C)c1nccc(-c2cnn3ncccc23)n1", "observed": "binding", "concentration": "1 µM", "remaining binding": "92%"}
{"SMILES": "CCS(=O)(=O)c1cc2cc(C[C@](O)(CC(C)(C)c3ccc(F)cc3C(N)=O)C(F)(F)F)[nH]c2cn1", "observed": "cell-free assay", "technique": "competition with immobilised ligand", "concentration": "1 µM", "remaining binding": "94%"}
{"SMILES": "CC1CCCN1c1nccc(-c2cnn3ncccc23)n1 (stereo not shown)", "observed": "binding", "concentration": "1 µM", "remaining binding": "100%"}
{"SMILES": "C=CC(=O)N1CCC(C(=O)NCC(=O)N2CCN(c3nc(-c4cnc(N)nc4C(F)F)nc(N4CCOCC4)n3)CC2)CC1", "observed": "binding", "technique": "competition with immobilised ligand", "concentration": "1 µM", "remaining binding": "79%"}
{"SMILES": "c1cnn2ncc(-c3ccnc(N4CCC45COC5)n3)c2c1", "observed": "binding", "concentration": "1 µM", "remaining binding": "80%"}
{"SMILES": "FC(F)(F)Oc1cccc(-c2cnc3ccc(-c4ccncc4)nn23)c1", "observed": "cell-free assay", "technique": "competition with immobilised ligand", "concentration": "5 µM", "remaining binding": "99%"}
{"SMILES": "C[C@@H]1CCN(c2nccc(-c3cnn4ncccc34)n2)C1", "observed": "binding", "concentration": "1 µM", "remaining binding": "92%"}
{"SMILES": "CCC(=O)N[C@H]1CC[C@@H](C(=O)N(C)c2ccc(-c3nc4ccccc4o3)cc2)C1", "observed": "cell-free assay", "technique": "competition with immobilised ligand", "concentration": "1 µM", "remaining binding": "100%"}
{"SMILES": "O=C(NCC1CCOCC1)c1n[nH]cc1NC(=O)c1c(F)cccc1F", "observed": "binding", "technique": "competition with immobilised ligand", "concentration": "1 µM", "remaining binding": "88%"}
{"SMILES": "CN(C)c1ncc(F)c(-c2cnn3ncccc23)n1", "observed": "binding", "concentration": "1 µM", "remaining binding": "100%"}
